Compound activity (PubChem)
CHRM1 PAM = human M1 muscarinic receptor positive allosteric modulators, primary screen, CHO-K1 cells, Fluo-8 calcium fluorescence, 1536-well; Muscarinic acetylcholine receptor M1 (Homo sapiens), P11229; CHO-K1 hM1, ACh EC20; 0% = ACh EC20, 100% = maximal ACh; activation, % at 3 µM; hit rate 0.088% among 360,000; in the data active means activation above about 19%, passing the limit was not always enough
Target sequence (P11229 whole entry, looked up): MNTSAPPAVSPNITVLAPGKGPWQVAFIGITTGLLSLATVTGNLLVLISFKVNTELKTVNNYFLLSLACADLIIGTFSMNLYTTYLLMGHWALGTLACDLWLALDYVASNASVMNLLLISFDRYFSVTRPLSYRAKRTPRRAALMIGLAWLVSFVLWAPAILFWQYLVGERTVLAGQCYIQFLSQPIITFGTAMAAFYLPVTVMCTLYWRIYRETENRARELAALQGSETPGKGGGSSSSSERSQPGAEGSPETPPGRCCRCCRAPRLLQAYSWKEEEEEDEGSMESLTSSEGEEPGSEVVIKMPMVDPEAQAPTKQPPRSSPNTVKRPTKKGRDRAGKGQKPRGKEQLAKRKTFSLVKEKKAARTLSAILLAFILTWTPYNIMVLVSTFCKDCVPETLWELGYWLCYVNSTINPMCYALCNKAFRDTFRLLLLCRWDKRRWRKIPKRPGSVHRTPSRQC
TAAR1 ag = human TAAR1 agonists, primary screen, Fluo-8 calcium fluorescence, CHO RD-HGA16 cells. Trace amine-associated receptor 1 (Homo sapiens), Q96RJ0. vehicle wells 0%, saturating PEA agonist 100%. activation, % at 3 µM. hit rate 0.99% among 360,000. AID 624467, 2012;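 active means activation above the mean activation of all test compounds in the run plus 3 SD, cut at about 38% in these data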
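Test system: RD-HGA16 (CHO) cells co-expressing Gα16 and hTAAR1 / Benchmarks: DMSO vehicle as 0%, PEA at EC100 as 100% / Repeats: no replicates (n 1) / Measure: % activation from peak over basal fluorescence ratio, DMSO-to-PEA scaled / Timing: 17-24 h plating, Fluo-8 75 min 37 °C, 30 min RT / Technique: kinetic Fluo-8 calcium fluorescence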
m5-HT2A agonist = mouse Htr2a agonists via beta-arrestin recruitment, primary screen, cell-based, luminescence; 5-hydroxytryptamine receptor 2A (Mus musculus), P35363; CHO-K1 mHTR2A beta-arrestin complementation; percent of 30 µM serotonin response; activation, % at 7.6 µM; hit rate 0.66% among 360,000; AID 624169, 2012;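 active means activation above a run cutoff, the mean activation of all tested compounds plus 3 SD, cut at about 14% in these data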;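 further: 0% = plate median of compound wells and 100% = 30 µM serotonin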
TAAR1 antag = human TAAR1 antagonists, primary screen, Fluo-8 calcium fluorescence, CHO RD-HGA16 cells | Trace amine-associated receptor 1 (Homo sapiens), Q96RJ0 | antagonist | inhibition, % at 3 µM | hit rate 1.5% among 360,000;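 active means inhibition above a per-plate cutoff, the mean inhibition of test compounds on that plate plus 3 SD, cut at about 49% in these data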;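 further: 0% = DMSO plus EC80 beta-PEA response and 100% = DMSO alone without agonist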
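Test system: RD-HGA16 CHO cells with stable hTAAR1 and Gα16 / Probe or stimulus: EC80 β-phenethylamine stimulus / Times: seeding 17-24 h prior, 75-min 37 °C, 30-min RT dye loading / Detection: Fluo-8 calcium-sensitive fluorescence / Read-out basis: % inhibition scaled between DMSO and EC80 PEA controls / Repeats: singlicate, one well per test compound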
M1 ag = human M1 muscarinic receptor agonists, primary screen, Fluo-8 calcium fluorescence, CHO-K1 cells, HTS; Muscarinic acetylcholine receptor M1 (Homo sapiens), P11229; hit rate 0.33% among 360,000; AID 588814, 2011; activation, % at 3 µM; CHO-K1 hM1, agonist mode; 0% DMSO, 100% acetylcholine EC100;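 active means activation above the run's mean compound activation plus 3 SD, cut at about 16% in these data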;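 further: peak over basal fluorescence ratio within a 140 s kinetic read after compound addition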
CHRM1 antagonist = human M1 muscarinic receptor antagonists, primary screen, CHO-K1 cells, Fluo-8 calcium fluorescence, 1536-well; Muscarinic acetylcholine receptor M1 (Homo sapiens), P11229; CHO-K1 hM1, ACh EC80 antagonist; inhibition, % at 3 µM; hit rate 1.3% among 360,000; AID 588852, 2011;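 active means percent inhibition above its own plate's cutoff, namely the mean of that plate's compound wells plus 3 SD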;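 further: peak over basal fluorescence ratio during 140 s after agonist addition; 0% = ACh EC80 plus DMSO and 100% = DMSO alone without agonist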
nonsel antag count = nonselective antagonists in TAAR1 counter-screen cells, counter-screen for hTAAR1 antagonist project, cell-based, fluorescence, calcium | shares compounds with TAAR1 antag | counterscreen cell line, antagonist mode | inhibition, % at 3 µM | hit rate 77% among 2,400; in the data active means inhibition above about 22%;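 further: CHO-Ga16 host cells stimulated with ATP at an EC80 level; 0% = agonist EC80 plus vehicle and 100% = vehicle without agonist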
TAAR1 antag conf = human TAAR1 antagonists, retest of hits, confirmation, cell-based, fluorescence; TAAR1-expressing cells, fluorescence antagonist read-out; shares compounds with TAAR1 antag; hit rate 40% among 2,400; inhibition, % at 3 µM; in the data active means inhibition above about 49%;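 further: CHO-Ga16 host cells challenged with agonist PEA near its EC80; 0% = agonist at EC80 plus vehicle and 100% = vehicle with no agonist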
Ga16 nonsel ag = calcium activation in Ga16-expressing cells, counter-screen for TAAR1 antagonist project, cell-based, fluorescence. AID 651953, 2012. shares compounds with TAAR1 antag. activation, % at 3 µM. agonist counterscreen. hit rate 18% among 2,400; in the data active means activation above about 12%;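 further: 0% = vehicle wells and 100% = saturating stimulus response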
TAAR1 ag count = TAAR1 activation by candidate antagonists – cell-based, fluorescence, counter-screen for TAAR1 antagonist project. shares compounds with TAAR1 antag. hTAAR1 cell line, agonist mode. activation, % at 3 µM. hit rate 2% among 2,400. AID 651955, 2012; in the data active means activation above about 37%;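 further: CHO cells stably expressing TAAR1 with calcium dye readout; 0% = DMSO vehicle and 100% = full agonist response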
Active calls of the source: *; · = no result shown. A selection: hits, their analogues and other compounds. The true share with any hit is near 3.9%.

SMILES	CHRM1 PAM	TAAR1 ag	m5-HT2A agonist	TAAR1 antag	M1 ag	CHRM1 antagonist	nonsel antag count	TAAR1 antag conf	Ga16 nonsel ag	TAAR1 ag count
Fc1ccc2c(-c3cccc(C(F)(F)F)c3)c(-c3ccccc3)ncc2c1	-8	9	3	45	-2	13	·	·	·	·
CCOC(=O)C1(Cc2cccc(F)c2)CCN(C(=O)C2CCC2)CC1	-6	6	3	105*	-1	26	14	-3	5	6
O=C(CCc1ccccc1)c1c(O)cc(O)cc1O	-11	3	-7	68*	-1	8	25*	30	4	1
COc1cccc(C(C(=O)NC2CCCC2)N(C(=O)c2ccco2)c2ccc(-n3cnnn3)c(C)c2)c1OC (configuration not stated)	9	5	-1	-2	-8	-13	·	·	·	·
Cc1ccc(F)cc1CNC(=O)C1CCC(=O)N(CCCN2CCCC2=O)C1 (configuration not stated)	6	0	1	-6	-1	-4	·	·	·	·
Cc1ccc(-c2csc(N3CCC(C(N)=O)CC3)n2)cc1	11	9	0	9	0	-6	·	·	·	·
O=C(COC(=O)c1ccccc1Nc1ccc(SC(F)F)cc1)NCc1ccco1	1	7	3	52*	-4	-21	18	22	0	-2
COc1ccc(-n2cc(-c3ccccc3)c3c(N4CCOCC4)ncnc32)cc1	-11	5	-5	69*	-4	40*	24*	47	8	16
CNC(=O)C(=O)NCC1OCCN1S(=O)(=O)c1ccc(C)cc1 (configuration not stated)	-5	0	-7	-3	-2	15	·	·	·	·
Cc1c(NC(=O)c2cc(-c3ccc(F)cc3)nc3ccccc23)c(=O)n(-c2ccccc2)n1C	-8	15	-3	61*	-1	15	25*	46	8	10
CCn1cc(C(=O)NCC2CCCO2)c(=O)c2cc(S(=O)(=O)N(C)C3CCCCC3)ccc21 (configuration not stated)	-6	10	-2	52*	-5	0	20	38	6	5
O=C(c1ccc(OC2CCN(Cc3ccc(F)cc3)CC2)cc1)N1CCCC1	-5	5	-7	-28	-6	1	·	·	·	·
CCCOC(=O)CN1C(=O)c2ccc(C(=O)OCCC)cc2C1=O	2	6	5	-37	-3	2	·	·	·	·
OC[C@@H]1CN(Cc2ccco2)C[C@H](n2cnc3c(NCc4ccc(F)cc4)ncnc32)O1	3	0	-11	9	-3	-4	·	·	·	·
COc1ccccc1/C=C/C(=O)NCC(=O)N/N=C/c1cccnc1	15	8	1	9	-9	-11	·	·	·	·
NS(=O)(=O)c1ccc(OCCCN2CCC(C(O)(c3ccccc3)c3ccccc3)CC2)cc1	·	6	·	-4	·	·	·	·	·	·
